Experimental data from ChEMBL document CHEMBL3098105, “7,7'-Diazaindirubin--a small molecule inhibitor of casein kinase 2 in vitro and in cells” (Bioorg Med Chem, 2014).
Activity calls are given as the source filed them. No cut-off for these calls is given here.

Assays:
[1] = biological target: Fibroblast growth factor receptor 1 (Homo sapiens) (UniProt P11362); assay: Inhibition of FGF-R1 (unknown origin) assessed as residual activity at 1 uM relative to control
[2] = biological target: Cyclin-dependent kinase 4/cyclin D1 (Homo sapiens) (UniProt P11802+P24385); assay: Inhibition of CDK4/CycD1 (unknown origin) assessed as residual activity at 1 uM relative to control; assay type: protein-complex assay
[3] = biological target: Cyclin-dependent kinase 1/cyclin B1 (Homo sapiens) (UniProt P06493+P14635); assay: Inhibition of CDK1/CycB1 (unknown origin) assessed as residual activity at 1 uM relative to control; assay type: protein-complex assay
[4] = tested on: 786-0; assay: Antiproliferative activity against human 786-0 cells after 3 days by sulforhodamine B assay; assay type: functional; conditions: 786-0, 72 h
Method in brief: (§1)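 Tested in the NCI 60 cell line panel. GI50 is the concentration giving 50% inhibition of cell growth, and values are the mean of two series of tests.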

[5] = tested on: HCT-15; assay: Antiproliferative activity against human HCT15 cells after 3 days by sulforhodamine B assay; assay type: functional; conditions: HCT-15, 72 h; method in brief: as §1
[6] = tested on: MCF7; assay: Cell cycle arrest in human MCF7 cells assessed as accumulation at sub-G1 phase at 1 uM after 24 hrs using propidium iodide staining by FACS analysis (reference value: 0.17%); assay type: functional
[7] = biological target: Death-associated protein kinase 3 (Homo sapiens) (UniProt O43293); assay: Inhibition of human ZIPK assessed as residual activity at 1 uM relative to control
[8] = biological target: Serine/threonine-protein kinase ULK2 (Homo sapiens) (UniProt Q8IYT8); assay: Inhibition of human ULK2 assessed as residual activity at 1 uM relative to control
[9] = biological target: Angiopoietin-1 receptor (Homo sapiens) (UniProt Q02763); assay: Inhibition of human Tie2 assessed as residual activity at 1 uM relative to control
[10] = biological target: Serine/threonine-protein kinase TAO1 (Homo sapiens) (UniProt Q7L7X3); assay: Inhibition of human TAO1 assessed as residual activity at 1 uM relative to control
[11] = biological target: Serine/threonine-protein kinase PLK2 (Homo sapiens) (UniProt Q9NYY3); assay: Inhibition of human Snk assessed as residual activity at 1 uM relative to control
[12] = biological target: cAMP-dependent protein kinase catalytic subunit PRKX (Homo sapiens) (UniProt P51817); assay: Inhibition of human PrKX assessed as residual activity at 1 uM relative to control
[13] = tested on: NCI-H226; assay: Antiproliferative activity against human NCI-H226 cells after 3 days by sulforhodamine B assay; assay type: functional; conditions: NCI-H226, 72 h; method in brief: as §1
[14] = tested on: HL-60; assay: Antiproliferative activity against human HL60 cells after 3 days by sulforhodamine B assay; assay type: functional; conditions: HL-60, 72 h; method in brief: as §1
[15] = tested on: MCF7; assay: Induction of apoptosis in human MCF7 cells assessed as PARP cleavage at 1 uM after 24 hrs by Western blot analysis; assay type: functional, cell-based
Method in brief: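 Cells were lysed in urea lysis buffer (6 M urea, NaF, Na3VO4, protease inhibitors). 20–40 µg protein was run on 10% SDS-PAGE and detected by ECL. Primary antibodies (pAkt S473, PARP, β-actin loading control) were used at 1:1000 overnight at 4 °C. DMSO was the vehicle control. For the pAkt blots, cells were treated for 2 h with Ly294002 as positive control.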

[16] = tested on: MCF7; assay: Cell cycle arrest in human MCF7 cells assessed as accumulation at S phase at 0.25 uM after 24 hrs using propidium iodide staining by FACS analysis (reference value: 18.59%); assay type: functional
[17] = biological target: Serine/threonine-protein kinase D1 (Homo sapiens) (UniProt Q15139); assay: Inhibition of human PKCmu assessed as residual activity at 1 uM relative to control
[18] = biological target: 3-phosphoinositide-dependent protein kinase 1 (Homo sapiens) (UniProt O15530); assay: Inhibition of human PDK1 assessed as residual activity at 1 uM relative to control
[19] = biological target: Platelet-derived growth factor receptor alpha (Homo sapiens) (UniProt P16234); assay: Inhibition of human PDGFRalpha assessed as residual activity at 1 uM relative to control
[20] = biological target: Serine/threonine-protein kinase PAK 5 (Homo sapiens) (UniProt Q9P286); assay: Inhibition of human PAK5 assessed as residual activity at 1 uM relative to control
[21] = tested on: MCF7; assay: Antiproliferative activity against human MCF7 cells after 3 days by SRB assay; assay type: functional, cell-based; conditions: MCF7, 72 h
Method in brief: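 Cells grown at 37 °C, 5% CO2, with 10% heat-inactivated FBS: LXFL529L in RPMI 1640, MCF7 and HT29 in DMEM. Seeded, allowed 24 h growth, then exposed to the drug at various concentrations for 3 days in serum medium. Fixed with TCA for 1 h at 4 °C, stained with 0.4% SRB, eluted in 10 mM Tris pH 10.5, read at 570 nm as % T/C. IC50 taken from dose–response curves of at least three independent experiments.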

[22] = biological target: Dual specificity mitogen-activated protein kinase kinase 6 (Homo sapiens) (UniProt P52564); assay: Inhibition of human MKK6 assessed as residual activity at 1 uM relative to control
[23] = biological target: Hepatocyte growth factor receptor (Homo sapiens) (UniProt P08581); assay: Inhibition of human Met assessed as residual activity at 1 uM relative to control
[24] = biological target: Mitogen-activated protein kinase 1 (Homo sapiens) (UniProt P28482); assay: Inhibition of human MAPK1 assessed as residual activity at 1 uM relative to control
[25] = biological target: Inhibitor of nuclear factor kappa-B kinase subunit alpha (Homo sapiens) (UniProt O15111); assay: Inhibition of human IKKalpha assessed as residual activity at 1 uM relative to control
[26] = biological target: Tyrosine-protein kinase Fes/Fps (Homo sapiens) (UniProt P07332); assay: Inhibition of human Fes assessed as residual activity at 1 uM relative to control
[27] = biological target: Dual specificity protein kinase CLK2 (Homo sapiens) (UniProt P49760); assay: Inhibition of human CLK2 assessed as residual activity at 1 uM relative to control
[28] = biological target: CDK9/cyclin T1 (Homo sapiens) (UniProt O60563+P50750); assay: Inhibition of human CDK9/cyclin T1 assessed as residual activity at 1 uM relative to control; assay type: protein-complex assay
[29] = biological target: Calcium/calmodulin-dependent protein kinase type II subunit beta (Homo sapiens) (UniProt Q13554); assay: Inhibition of human CaMK2beta assessed as residual activity at 1 uM relative to control
[30] = biological target: NUAK family SNF1-like kinase 1 (Homo sapiens) (UniProt O60285); assay: Inhibition of human ARK5 assessed as residual activity at 1 uM relative to control
[31] = biological target: Proto-oncogene tyrosine-protein kinase Src (Homo sapiens) (UniProt P12931); assay: Inhibition of SRC (unknown origin) assessed as residual activity at 10 uM relative to control
[32] = biological target: Proto-oncogene tyrosine-protein kinase receptor Ret (Homo sapiens) (UniProt P07949); assay: Inhibition of RET (unknown origin) assessed as residual activity at 10 uM relative to control
[33] = biological target: Tyrosine-protein kinase JAK2 (Homo sapiens) (UniProt O60674); assay: Inhibition of JAK2 (unknown origin) assessed as residual activity at 10 uM relative to control

Chain of Calcium/calmodulin-dependent protein kinase type II subunit beta (Homo sapiens) (Q13554 whole entry): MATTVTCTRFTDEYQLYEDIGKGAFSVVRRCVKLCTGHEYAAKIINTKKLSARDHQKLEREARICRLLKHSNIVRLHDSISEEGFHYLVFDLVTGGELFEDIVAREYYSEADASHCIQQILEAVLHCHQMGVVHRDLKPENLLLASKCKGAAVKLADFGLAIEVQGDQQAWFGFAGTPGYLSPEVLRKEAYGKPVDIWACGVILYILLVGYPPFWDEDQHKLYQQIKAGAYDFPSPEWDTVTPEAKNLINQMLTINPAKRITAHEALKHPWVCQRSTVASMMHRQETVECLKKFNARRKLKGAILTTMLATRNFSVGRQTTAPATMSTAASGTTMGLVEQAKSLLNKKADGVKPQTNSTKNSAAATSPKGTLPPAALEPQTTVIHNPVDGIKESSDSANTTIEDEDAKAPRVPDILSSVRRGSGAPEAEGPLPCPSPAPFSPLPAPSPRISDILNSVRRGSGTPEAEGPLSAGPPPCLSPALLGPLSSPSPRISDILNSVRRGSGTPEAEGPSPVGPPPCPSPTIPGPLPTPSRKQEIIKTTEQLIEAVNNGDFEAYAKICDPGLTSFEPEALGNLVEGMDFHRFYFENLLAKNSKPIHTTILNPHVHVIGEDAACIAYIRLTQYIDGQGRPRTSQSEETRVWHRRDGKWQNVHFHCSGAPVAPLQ
Chain of Angiopoietin-1 receptor (Homo sapiens) (Q02763 whole entry): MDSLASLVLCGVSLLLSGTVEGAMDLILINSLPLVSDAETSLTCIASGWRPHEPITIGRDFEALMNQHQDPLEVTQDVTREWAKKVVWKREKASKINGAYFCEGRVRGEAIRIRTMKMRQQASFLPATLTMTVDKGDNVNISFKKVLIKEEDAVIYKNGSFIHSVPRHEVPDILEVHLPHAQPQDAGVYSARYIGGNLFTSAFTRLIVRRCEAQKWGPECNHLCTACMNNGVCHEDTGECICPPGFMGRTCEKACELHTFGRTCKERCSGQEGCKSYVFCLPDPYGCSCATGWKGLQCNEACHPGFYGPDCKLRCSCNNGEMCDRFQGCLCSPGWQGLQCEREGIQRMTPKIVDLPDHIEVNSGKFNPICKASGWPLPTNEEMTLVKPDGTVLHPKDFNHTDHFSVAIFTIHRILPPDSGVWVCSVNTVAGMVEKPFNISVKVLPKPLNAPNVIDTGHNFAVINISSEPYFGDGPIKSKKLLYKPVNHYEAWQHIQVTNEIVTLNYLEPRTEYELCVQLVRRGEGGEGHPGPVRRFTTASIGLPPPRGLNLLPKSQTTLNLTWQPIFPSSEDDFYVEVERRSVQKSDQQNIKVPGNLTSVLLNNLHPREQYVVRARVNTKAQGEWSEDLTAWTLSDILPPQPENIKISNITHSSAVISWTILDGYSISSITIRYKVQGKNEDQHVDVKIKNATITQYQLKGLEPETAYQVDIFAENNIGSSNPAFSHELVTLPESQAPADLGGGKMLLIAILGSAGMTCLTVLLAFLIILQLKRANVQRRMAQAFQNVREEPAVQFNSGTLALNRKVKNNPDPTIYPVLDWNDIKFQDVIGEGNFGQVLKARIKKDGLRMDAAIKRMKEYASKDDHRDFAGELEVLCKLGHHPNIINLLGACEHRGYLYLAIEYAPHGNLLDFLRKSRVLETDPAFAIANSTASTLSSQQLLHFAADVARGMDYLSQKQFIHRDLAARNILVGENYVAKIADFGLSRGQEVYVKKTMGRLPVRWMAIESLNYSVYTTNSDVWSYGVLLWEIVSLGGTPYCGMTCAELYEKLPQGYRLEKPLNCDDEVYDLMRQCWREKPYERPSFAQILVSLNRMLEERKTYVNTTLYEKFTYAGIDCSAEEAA
Chain of Hepatocyte growth factor receptor (Homo sapiens) (P08581 whole entry): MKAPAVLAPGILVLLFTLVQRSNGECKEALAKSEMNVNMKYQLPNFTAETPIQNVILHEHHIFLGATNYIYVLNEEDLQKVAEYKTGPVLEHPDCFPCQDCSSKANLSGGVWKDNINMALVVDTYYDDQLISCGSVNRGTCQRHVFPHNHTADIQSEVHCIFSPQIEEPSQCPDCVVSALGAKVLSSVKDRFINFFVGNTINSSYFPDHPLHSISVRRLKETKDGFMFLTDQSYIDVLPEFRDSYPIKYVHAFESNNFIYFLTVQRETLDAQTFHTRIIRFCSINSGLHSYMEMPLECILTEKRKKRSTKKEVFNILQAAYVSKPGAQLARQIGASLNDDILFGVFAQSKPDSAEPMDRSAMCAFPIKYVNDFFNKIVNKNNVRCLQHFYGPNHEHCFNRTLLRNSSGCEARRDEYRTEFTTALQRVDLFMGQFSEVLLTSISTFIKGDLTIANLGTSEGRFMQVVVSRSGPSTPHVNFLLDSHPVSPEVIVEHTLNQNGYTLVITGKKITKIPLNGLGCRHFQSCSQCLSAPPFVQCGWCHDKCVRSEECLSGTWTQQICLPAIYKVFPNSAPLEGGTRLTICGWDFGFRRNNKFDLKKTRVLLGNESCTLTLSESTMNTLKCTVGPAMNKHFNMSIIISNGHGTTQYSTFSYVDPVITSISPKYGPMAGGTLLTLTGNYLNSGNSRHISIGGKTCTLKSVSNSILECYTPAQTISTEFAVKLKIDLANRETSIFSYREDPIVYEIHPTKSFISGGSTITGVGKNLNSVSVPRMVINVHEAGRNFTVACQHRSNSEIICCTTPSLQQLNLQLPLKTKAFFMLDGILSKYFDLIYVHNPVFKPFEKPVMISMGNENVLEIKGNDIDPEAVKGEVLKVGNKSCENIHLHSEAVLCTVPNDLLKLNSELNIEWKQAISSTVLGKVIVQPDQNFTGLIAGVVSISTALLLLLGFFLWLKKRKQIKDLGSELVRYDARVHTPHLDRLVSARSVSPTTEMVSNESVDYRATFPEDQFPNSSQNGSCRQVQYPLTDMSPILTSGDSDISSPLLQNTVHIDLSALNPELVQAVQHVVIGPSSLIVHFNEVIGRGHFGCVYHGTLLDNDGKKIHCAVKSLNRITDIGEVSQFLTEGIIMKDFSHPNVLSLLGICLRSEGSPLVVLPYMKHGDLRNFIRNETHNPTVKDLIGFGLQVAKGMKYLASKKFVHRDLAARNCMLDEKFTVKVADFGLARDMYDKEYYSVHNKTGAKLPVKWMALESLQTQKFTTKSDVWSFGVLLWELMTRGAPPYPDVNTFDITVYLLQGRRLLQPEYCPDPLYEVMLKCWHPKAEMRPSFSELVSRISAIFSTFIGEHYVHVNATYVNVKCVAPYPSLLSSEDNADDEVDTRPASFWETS
Chain of Inhibitor of nuclear factor kappa-B kinase subunit alpha (Homo sapiens) (O15111 whole entry): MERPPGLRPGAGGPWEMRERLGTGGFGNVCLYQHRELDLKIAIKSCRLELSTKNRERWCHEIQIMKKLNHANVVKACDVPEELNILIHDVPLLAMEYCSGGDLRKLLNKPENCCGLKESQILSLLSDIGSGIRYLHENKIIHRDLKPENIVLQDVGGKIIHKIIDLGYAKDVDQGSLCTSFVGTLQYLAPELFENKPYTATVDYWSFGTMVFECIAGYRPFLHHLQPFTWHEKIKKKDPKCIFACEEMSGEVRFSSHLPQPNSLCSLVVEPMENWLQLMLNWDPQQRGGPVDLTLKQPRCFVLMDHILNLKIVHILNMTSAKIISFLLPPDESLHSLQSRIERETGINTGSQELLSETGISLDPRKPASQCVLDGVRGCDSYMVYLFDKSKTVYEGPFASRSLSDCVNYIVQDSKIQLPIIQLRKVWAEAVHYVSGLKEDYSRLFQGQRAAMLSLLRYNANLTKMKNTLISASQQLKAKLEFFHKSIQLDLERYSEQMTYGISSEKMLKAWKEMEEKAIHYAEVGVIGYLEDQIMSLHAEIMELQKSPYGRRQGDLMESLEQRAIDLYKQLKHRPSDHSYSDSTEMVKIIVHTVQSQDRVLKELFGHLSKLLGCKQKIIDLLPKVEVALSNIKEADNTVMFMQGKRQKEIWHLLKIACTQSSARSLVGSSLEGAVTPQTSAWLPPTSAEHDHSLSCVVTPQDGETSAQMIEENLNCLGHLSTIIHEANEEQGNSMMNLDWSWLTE
Chain of 3-phosphoinositide-dependent protein kinase 1 (Homo sapiens) (O15530 whole entry): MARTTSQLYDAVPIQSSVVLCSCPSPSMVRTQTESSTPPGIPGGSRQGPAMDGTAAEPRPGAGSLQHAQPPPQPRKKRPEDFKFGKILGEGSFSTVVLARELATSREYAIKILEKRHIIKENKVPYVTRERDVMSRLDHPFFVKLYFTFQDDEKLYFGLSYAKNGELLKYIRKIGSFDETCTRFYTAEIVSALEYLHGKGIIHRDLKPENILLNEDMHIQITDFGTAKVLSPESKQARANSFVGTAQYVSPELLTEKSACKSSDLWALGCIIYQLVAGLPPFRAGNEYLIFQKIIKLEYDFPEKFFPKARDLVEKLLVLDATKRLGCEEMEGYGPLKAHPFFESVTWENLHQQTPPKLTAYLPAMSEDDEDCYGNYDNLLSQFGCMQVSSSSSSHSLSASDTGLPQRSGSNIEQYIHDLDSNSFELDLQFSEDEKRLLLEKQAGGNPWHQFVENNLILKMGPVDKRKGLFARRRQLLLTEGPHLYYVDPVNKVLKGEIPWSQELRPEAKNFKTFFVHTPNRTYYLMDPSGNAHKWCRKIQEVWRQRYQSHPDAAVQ
Chain of cAMP-dependent protein kinase catalytic subunit PRKX (Homo sapiens) (P51817 whole entry): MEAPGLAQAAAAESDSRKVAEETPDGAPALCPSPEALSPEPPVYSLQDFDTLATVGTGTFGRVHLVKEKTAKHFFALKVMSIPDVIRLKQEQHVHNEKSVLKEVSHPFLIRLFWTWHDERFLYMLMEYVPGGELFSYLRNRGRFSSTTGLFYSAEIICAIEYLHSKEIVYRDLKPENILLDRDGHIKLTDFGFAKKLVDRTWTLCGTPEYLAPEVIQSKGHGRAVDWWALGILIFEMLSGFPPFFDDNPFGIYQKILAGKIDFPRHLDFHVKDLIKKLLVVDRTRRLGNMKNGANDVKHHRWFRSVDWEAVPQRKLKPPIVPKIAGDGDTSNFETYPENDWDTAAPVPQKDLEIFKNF

O=C1Nc2ncccc2/C1=C1/Nc2ncccc2C1=O showed an Activity [1] of 85%, an Activity [2] of 100% and an Activity [3] of 70%. The GI50 [4] was 4190 nM, the GI50 [5] was 575 nM and the Activity [6] was 0.16%. For the same molecule, the Activity [7] was 118%, the Activity [8] was 65% and the Activity [9] was 117%. For the same molecule, the Activity [10] was 98%, the Activity [11] was 83% and the Activity [12] was 103%. For the same molecule, the GI50 [13] was 1420 nM, the GI50 [14] was 1850 nM and the Activity [15] was “Active”. The Activity [16] was 18.57%, the Activity [17] was 93% and the Activity [18] was 97%. The Activity [19] was 96%, the Activity [20] was 61% and the IC50 [21] was 500 nM. For the same molecule, the Activity [22] was 87%, the Activity [23] was 77% and the Activity [24] was 96%. For the same molecule, the Activity [25] was 99%, the Activity [26] was 107% and the Activity [27] was 81%. It also gave an Activity [28] of 100%, an Activity [29] of 99% and an Activity [30] of 81%. It also gave an Activity [31] of 107%, an Activity [32] of 97% and an Activity [33] of 92%.
